Measured values from ChEMBL document CHEMBL1125068, “Structure-based, C2 symmetric inhibitors of HIV protease” (J Med Chem, 1990).

Columns and labels:
[1] = molecular target: T1, Human immunodeficiency virus type 1 protease (Human immunodeficiency virus 1, UniProt Q72874); assay: Inhibitory activity against recombinant HIV-1 Protease
[2] = system: H9; assay: In vitro inhibitory activity against HIV-1 in H9 cells; format: functional, cell-based; settings: Homo sapiens
In short: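 H9 cells (2 × 10⁴) were infected with 100 TCID₅₀ HIV-1 3B for 2 h, washed, then cultured at 37 °C with inhibitor. Viral replication was read as p24 antigen by ELISA on days 7 and 10, and IC₅₀ was taken from the dose-response. Viability of uninfected cultures was checked by trypan blue exclusion.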

[3] = system: H9; assay: In vitro inhibitory cytopathic effect against HIV-1 in H9 cells; format: functional; settings: Homo sapiens, H9, read-out: TC50
[4] = system: MT4; assay: In vitro inhibitory cytopathic effect against HIV-1 in MT-4 cells; format: functional; settings: Homo sapiens, MT4, read-out: TC50
In short: (§1)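 MT4 cells (1 × 10⁴) were infected with 10 TCID₅₀ HIV-1 3B for 2 h, washed, and grown at 37 °C in inhibitor-containing medium. Viral cytopathic effect and compound toxicity were both scored on day 5 by MTT uptake. IC₅₀ and TC₅₀ came from this read-out.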

[5] = system: MT4; assay: In vitro inhibitory activity against HIV-1 in MT-4 cells; format: functional, cell-based; settings: Homo sapiens; in short: as §1
[6] = molecular target: T1, Human immunodeficiency virus type 1 protease; assay: Inhibitory activity against recombinant HIV-1 protease.

CC[C@H](C)[C@H](NC(=O)OCc1ccccc1)C(=O)N[C@@H](Cc1ccccc1)C(O)[C@H](Cc1ccccc1)NC(=O)[C@H](NC(=O)OCc1ccccc1)[C@@H](C)CC (some centres undefined)
IC50 [1]: 4.9 nM

CC(C)C[C@H](NC(=O)OCc1ccccc1)C(=O)N[C@@H](Cc1ccccc1)C(O)[C@H](Cc1ccccc1)NC(=O)[C@@H](CC(C)C)NC(=O)OCc1ccccc1 (some centres undefined)
IC50 [1]: > 100 nM

CC(=O)N[C@H](C(=O)N[C@@H](Cc1ccccc1)C(O)[C@H](Cc1ccccc1)NC(=O)[C@@H](NC(C)=O)C(C)C)C(C)C
IC50 [1]: 12 nM

CC(C)[C@H](NC(=O)OCc1ccccc1)C(=O)N[C@@H](Cc1ccccc1)[C@@H](O)[C@H](O)[C@H](Cc1ccccc1)NC(=O)[C@H](NC(=O)OCc1ccccc1)C(C)C
IC50 [2]: 20 nM | CC50 [3]: 10 µM | CC50 [4]: > 100 µM | IC50 [1]: 0.22 nM | IC50 [5]: 80 nM

CC(C)[C@H](NC(=O)OCc1ccccc1)C(=O)N[C@@H](Cc1ccccc1)[C@@H](O)[C@H](Cc1ccccc1)NC(=O)[C@H](NC(=O)OCc1ccccc1)C(C)C
IC50 [1]: 3 nM

CC(C)[C@H](NC(=O)OCc1ccccc1)C(=O)N[C@@H](Cc1ccccc1)[C@@H](O)[C@@H](O)[C@H](Cc1ccccc1)NC(=O)[C@H](NC(=O)OCc1ccccc1)C(C)C
IC50 [2]: 20 nM | CC50 [3]: 60 µM | CC50 [4]: > 100 µM | IC50 [6]: 0.22 nM | IC50 [5]: 16 nM

CC(=O)N[C@@H](Cc1ccccc1)C(O)[C@H](Cc1ccccc1)NC(C)=O
IC50 [1]: > 10000 nM

CC(C)[C@H](NC(=O)OCc1ccccc1)C(=O)N[C@@H](Cc1ccccc1)[C@H](O)[C@@H](O)[C@H](Cc1ccccc1)NC(=O)[C@H](NC(=O)OCc1ccccc1)C(C)C
IC50 [2]: 60 nM | CC50 [3]: > 100 µM | CC50 [4]: > 100 µM | IC50 [6]: 0.38 nM | IC50 [5]: 150 nM

CC(C)(C)OC(=O)N[C@@H](Cc1ccccc1)[C@H](O)[C@@H](O)[C@H](Cc1ccccc1)NC(=O)OC(C)(C)C
IC50 [1]: 280 nM

CC(C)(C)OC(=O)N[C@@H](Cc1ccccc1)[C@H](O)[C@H](O)[C@H](Cc1ccccc1)NC(=O)OC(C)(C)C
IC50 [1]: 12 nM

CC(=O)N[C@H](C(=O)N[C@H](C(=O)N[C@@H](Cc1ccccc1)C(O)[C@H](Cc1ccccc1)NC(=O)[C@H](NC(=O)[C@H](NC(C)=O)C(C)C)C(C)C)C(C)C)C(C)C (some centres undefined)
IC50 [1]: 10 nM

CC(C)(C)OC(=O)N[C@@H](Cc1ccccc1)[C@@H](O)[C@H](O)[C@H](Cc1ccccc1)NC(=O)OC(C)(C)C
IC50 [1]: 40 nM
